Assay results published in PubChem BioAssay AID652011 (Sanford-Burnham Center for Chemical Genomics, 2013).
Where “and” joins values, the source holds several entries; their conditions need not be identical. Identical values can stand only once.

Molecular target: Hypoxia-inducible factor 1-alpha (Homo sapiens) (UniProt Q16665)
Assay: HIF reporter inhibition across pancreatic and renal lines – cell-based, luminescence, MIAPaCa-2, 786-0, panel, SAR follow-up (AID 652011)
Details: MIAPaCa-2/PANC HIF reporter, luciferase luminescence, desferoxamine, overnight, HIF1a, run 2; at 99 µM (top of the series)
How it was run: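 Reagent: Desferoxamine added before compound | Doses: Compounds from 10 mM and 0.3125 mM stocks, 1% DMSO final | Times: Overnight seeding and compound exposure, 37 °C, 5% CO2, 10-min detection | Measured by: One-Glo luciferase luminescence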

Sequence of Hypoxia-inducible factor 1-alpha (Homo sapiens) (Q16665 whole entry, looked up): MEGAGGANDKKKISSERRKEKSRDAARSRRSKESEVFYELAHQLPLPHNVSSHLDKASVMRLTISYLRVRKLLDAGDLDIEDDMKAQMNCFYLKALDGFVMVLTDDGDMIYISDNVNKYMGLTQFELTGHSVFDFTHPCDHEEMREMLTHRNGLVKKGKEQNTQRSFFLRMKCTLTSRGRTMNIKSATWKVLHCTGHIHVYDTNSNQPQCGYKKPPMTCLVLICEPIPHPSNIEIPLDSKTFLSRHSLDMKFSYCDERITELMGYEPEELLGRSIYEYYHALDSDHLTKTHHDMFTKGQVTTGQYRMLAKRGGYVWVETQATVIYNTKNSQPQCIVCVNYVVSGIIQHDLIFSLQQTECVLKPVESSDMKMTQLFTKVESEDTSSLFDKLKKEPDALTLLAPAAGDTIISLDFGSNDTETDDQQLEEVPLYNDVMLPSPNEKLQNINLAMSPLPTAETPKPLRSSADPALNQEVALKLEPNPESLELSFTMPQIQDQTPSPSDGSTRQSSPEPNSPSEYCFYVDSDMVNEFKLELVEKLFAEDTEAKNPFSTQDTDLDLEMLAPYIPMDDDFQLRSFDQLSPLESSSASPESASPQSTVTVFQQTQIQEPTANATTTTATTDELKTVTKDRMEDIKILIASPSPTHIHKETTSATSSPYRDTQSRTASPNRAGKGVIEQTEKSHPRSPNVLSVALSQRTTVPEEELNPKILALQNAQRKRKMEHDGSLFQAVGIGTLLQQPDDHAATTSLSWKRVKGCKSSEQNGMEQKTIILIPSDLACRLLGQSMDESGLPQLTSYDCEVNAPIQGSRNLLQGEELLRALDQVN

Compound	inhibition
CCC(C)NC(=O)CCc1nc(-c2ccc(C(C)(C)C)cc2)no1 (stereo not given)	-28.9%
O=C(CCc1nc(-c2ccccc2)no1)NC1CC1	-23.4%
CCNC(=O)CCc1nc(-c2cccc(OC)c2)no1	-31.4%
O=C(O)CCc1nc(-c2ccccc2)no1	16.7%
CCNC(=O)CCc1nc(-c2ccc(C(C)(C)C)cc2)no1	10.5% and -4.06%
CCCCc1ccc(-c2noc(CCC(=O)NC(C)CC)n2)cc1 (stereo not given)	58.1%
CN(C)C(=O)CCc1nc(-c2ccc(C(C)(C)C)cc2)no1	-8.56% and -52.1%
CCNC(=O)CCc1nc(-c2ccccc2C)no1	-28.2%
CC(C)(C)c1ccc(-c2noc(CCC(=O)O)n2)cc1	94.9%
CC(C)(C)c1ccc(-c2noc(CCC(=O)Nc3cccc([N+](=O)[O-])c3)n2)cc1	91.4%
CC(C)(C)c1ccc(-c2noc(CCC(=O)N3CCCCC3)n2)cc1	103%
CNC(=O)CCc1nc(-c2ccc(C(C)(C)C)cc2)no1	18.4%
CCC(C)NC(=O)CCc1nc(-c2ccccc2)no1 (stereo not given)	-19.7%
CCC(C)NC(=O)CCc1nc(-c2ccc(C(C)C)cc2)no1 (stereo not given)	-0.644%
CCc1ccc(-c2noc(CCC(=O)NC(C)(C)C)n2)cc1	-0.564%
CC(C)(C)c1ccc(-c2noc(CCC(=O)NC3CCCCC3)n2)cc1	55.9%
CC(C)(C)c1ccc(-c2noc(CCC(=O)NC3CC3)n2)cc1	-29.7%
CCc1ccc(-c2noc(CCC(=O)NC3CC3)n2)cc1	-49.4%
CCNC(=O)CCc1nc(-c2cccc(F)c2)no1	-31.8%
CCN(CC)C(=O)CCc1nc(-c2ccc(C(C)(C)C)cc2)no1	27.4% and 77.3%
